System: Japanese patients with solid tumors
Test: Phase I safety: drug-related adverse events, DLT, MTD, recommended dose
Format: in vivo, human
Conditions: for Recommended dosage: after-meal conditions
Outline: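 Dose escalation used three-patient cohorts, alternating b.i.d. and t.i.d., starting at 200 mg/m2 b.i.d. Oral dosing was by body surface area for 28 days continuously. b.i.d. doses were taken within 1 h after meals, about 12 h apart; t.i.d. doses about 6 or 12 h apart. Patients were assessed at least weekly and graded by NCI-CTC v2.0. DLT: grade ≥3 non-haematological or grade ≥4 haematological drug-related event. MTD: DLT in 2/3 or 3/6 patients.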

[1] = b.i.d. 200 mg/m^2 × 2, n = 3, G1
[2] = b.i.d. 200 mg/m^2 × 2, n = 3, G2
[3] = b.i.d. 400 mg/m^2 × 2, n = 6, G1
[4] = b.i.d. 400 mg/m^2 × 2, n = 6, G2
[5] = b.i.d. 400 mg/m^2 × 2, n = 6, G3
[6] = b.i.d. 500 mg/m^2 × 2, n = 3, G1
[7] = b.i.d. 500 mg/m^2 × 2, n = 3, G2
[8] = t.i.d. 200 mg/m^2 × 3, n = 6, G1
[9] = t.i.d. 200 mg/m^2 × 3, n = 6, G2
[10] = t.i.d. 400 mg/m^2 × 3, n = 6, G1
[11] = t.i.d. 400 mg/m^2 × 3, n = 6, G2
[12] = t.i.d. 400 mg/m^2 × 3, n = 6, G4

Cc1[nH]c(/C=C2\C(=O)Nc3ccccc32)c(C)c1CCC(=O)O [TSU-68, (Z)-5-[(1,2-dihydro-2-oxo-3H-indol-3-ylidene)methyl]-2,4-dimethyl-1H-pyrrole-3-propanoic acid]
24 (100) no. (%): Discoloration urine/stool, Total no. (%) (all dose levels, n = 24)
4: Number of patients with drug-related Malaise [3] | Number of patients with drug-related Diarrhea [8]
400 mg/body: Recommended dose suggested by the Independent Data Monitoring Committee (b.i.d. after meals)
0: No. maximum grade (patients, drug-related adverse events) [1] | No. maximum grade (patients, drug-related adverse events) (b.i.d. 200 mg/m^2 × 2, n = 3, G3) | No. maximum grade (patients, drug-related adverse events) (b.i.d. 200 mg/m^2 × 2, n = 3, G4) | No. maximum grade (patients, drug-related adverse events) [3] | No. maximum grade (patients, drug-related adverse events) (b.i.d. 400 mg/m^2 × 2, n = 6, G4) | No. maximum grade (patients, drug-related adverse events) [6] | No. maximum grade (patients, drug-related adverse events) (b.i.d. 500 mg/m^2 × 2, n = 3, G3) | No. maximum grade (patients, drug-related adverse events) (b.i.d. 500 mg/m^2 × 2, n = 3, G4) | No. maximum grade (patients, drug-related adverse events) (t.i.d. 200 mg/m^2 × 3, n = 6, G3) | No. maximum grade (patients, drug-related adverse events) (t.i.d. 200 mg/m^2 × 3, n = 6, G4) | No. maximum grade (patients, drug-related adverse events) [10] | No. maximum grade (patients, drug-related adverse events) (t.i.d. 400 mg/m^2 × 3, n = 6, G3)
G4 (DLT): Toxicity ≥ G3-4 (Pt 19, NSCLC, t.i.d. 400 mg/m^2 (2,400 mg/day))
3: Number of patients with drug-related Discoloration urine/stool [1] | No. maximum grade (patients, drug-related adverse events) [2] | Number of patients with drug-related Discoloration urine/stool [6] | Number of patients with drug-related Malaise [6] | Number of patients with drug-related Nauseous [6] | No. maximum grade (patients, drug-related adverse events) [7] | Number of patients with drug-related Vomiting [8] | Number of patients with drug-related Blood albumin decreased [10] | Number of patients with drug-related Diarrhea [10] | Number of patients with drug-related Face edema [10] | Number of patients with drug-related Malaise [10]
5 (20.8) no. (%): Abdominal pain upper, Total no. (%) (all dose levels, n = 24) | Back pain, Total no. (%) (all dose levels, n = 24) | Pleural effusion, Total no. (%) (all dose levels, n = 24)
18 (75.0) no. (%): Malaise, Total no. (%) (all dose levels, n = 24)
G3 (DLT): Toxicity ≥ G3-4 (Pt 4, SCLC, b.i.d. 400 mg/m^2 (1,200 mg/day))
9 (37.5) no. (%): Nauseous, Total no. (%) (all dose levels, n = 24)
not reached: MTD (maximum tolerated dose) (t.i.d. after meals, up to 400 mg/m^2)
≤ 400 mg/m^2: Recommended dosage (b.i.d.) | Recommended dosage (t.i.d.)
6: Number of patients with drug-related Alkaline phosphatase increased [3] | Number of patients with drug-related Discoloration urine/stool [3] | Number of patients with drug-related Discoloration urine/stool [8] | Number of patients with drug-related Malaise [8] | Number of patients with drug-related Discoloration urine/stool [10]
6 (25.0) no. (%): Face edema, Total no. (%) (all dose levels, n = 24) | γ-glutamyltransferase increased, Total no. (%) (all dose levels, n = 24)
not found: Dose-limiting toxicity (DLT) (500 mg/m^2 b.i.d. dose level)
17 (70.8) no. (%): Diarrhea, Total no. (%) (all dose levels, n = 24)
– (DLT): Toxicity ≥ G3-4 (Pt 5, NSCLC, b.i.d. 400 mg/m^2 (1,200 mg/day))
2: Number of patients with drug-related Anorexia [1] | Number of patients with drug-related Abdominal pain [2] | Number of patients with drug-related Anorexia [3] | Number of patients with drug-related Blood albumin decreased [3] | Number of patients with drug-related Nauseous [3] | Number of patients with drug-related Vomiting [3] | Number of patients with drug-related Abdominal pain [4] | Number of patients with drug-related Blood albumin decreased [4] | Number of patients with drug-related Headache [4] | Number of patients with drug-related γ-glutamyltransferase increased [4] | Number of patients with drug-related Anorexia [6] | Number of patients with drug-related Vomiting [6] | Number of patients with drug-related Blood albumin decreased [7] | Number of patients with drug-related Alkaline phosphatase increased [8] | Number of patients with drug-related Anorexia [8] | Number of patients with drug-related Face edema [8] | Number of patients with drug-related Abdominal pain [9] | Number of patients with drug-related Abdominal pain upper [9] | Number of patients with drug-related Alkaline phosphatase increased [10] | Number of patients with drug-related Headache [10] | Number of patients with drug-related γ-glutamyltransferase increased [10] | Number of patients with drug-related Abdominal pain [11] | Number of patients with drug-related Back pain [11] | Number of patients with drug-related Blood albumin decreased [11]
20 (83.3) no. (%): Blood albumin decreased, Total no. (%) (all dose levels, n = 24)
1 (4.2) no. (%): Dyspnea, Total no. (%) (all dose levels, n = 24) | Hypoxia, Total no. (%) (all dose levels, n = 24) | Pericardial effusion, Total no. (%) (all dose levels, n = 24)
5: Number of patients with drug-related Diarrhea [3] | No. maximum grade (patients, drug-related adverse events) [4] | Number of patients with drug-related Blood albumin decreased [8] | No. maximum grade (patients, drug-related adverse events) [9] | No. maximum grade (patients, drug-related adverse events) [11]
11 (45.8) no. (%): Abdominal pain, Total no. (%) (all dose levels, n = 24)
12 (50.0) no. (%): Anorexia, Total no. (%) (all dose levels, n = 24)
13 (54.2) no. (%): Alkaline phosphatase increased, Total no. (%) (all dose levels, n = 24)
7 (29.2) no. (%): Headache, Total no. (%) (all dose levels, n = 24)
1: Number of patients with drug-related Alkaline phosphatase increased [1] | Number of patients with drug-related Blood albumin decreased [1] | Number of patients with drug-related Diarrhea [1] | Number of patients with drug-related Malaise [1] | Number of patients with drug-related Serum total protein decreased [1] | Number of patients with drug-related Blood albumin decreased [2] | Number of patients with drug-related Diarrhea [2] | Number of patients with drug-related Malaise [2] | Number of patients with drug-related Nauseous [2] | Number of patients with drug-related Vomiting [2] | Number of patients with drug-related Abdominal pain [3] | Number of patients with drug-related Abdominal pain upper [3] | Number of patients with drug-related Back pain [3] | Number of patients with drug-related Headache [3] | Number of patients with drug-related Pleural effusion [3] | Number of patients with drug-related γ-glutamyltransferase increased [3] | Number of patients with drug-related Anorexia [4] | Number of patients with drug-related Back pain [4] | Number of patients with drug-related Nauseous [4] | Number of patients with drug-related Serum total protein decreased [4] | No. maximum grade (patients, drug-related adverse events) [5] | Number of patients with drug-related Anorexia [5] | Number of patients with drug-related Dyspnea [5] | Number of patients with drug-related Hypoxia [5] | Number of patients with drug-related Pleural effusion [5] | Number of patients with drug-related Abdominal pain upper [6] | Number of patients with drug-related Alkaline phosphatase increased [6] | Number of patients with drug-related Blood albumin decreased [6] | Number of patients with drug-related Diarrhea [6] | Number of patients with drug-related Face edema [6] | Number of patients with drug-related Headache [6] | Number of patients with drug-related Pleural effusion [6] | Number of patients with drug-related Serum total protein decreased [6] | Number of patients with drug-related Abdominal pain upper [7] | Number of patients with drug-related Headache [7] | Number of patients with drug-related Serum total protein decreased [7] | No. maximum grade (patients, drug-related adverse events) [8] | Number of patients with drug-related Abdominal pain [8] | Number of patients with drug-related Nauseous [8] | Number of patients with drug-related Pleural effusion [8] | Number of patients with drug-related Serum total protein decreased [8] | Number of patients with drug-related γ-glutamyltransferase increased [8] | Number of patients with drug-related Back pain [9] | Number of patients with drug-related Blood albumin decreased [9] | Number of patients with drug-related Diarrhea [9] | Number of patients with drug-related Abdominal pain [10] | Number of patients with drug-related Anorexia [10] | Number of patients with drug-related Nauseous [10] | Number of patients with drug-related Pleural effusion [10] | Number of patients with drug-related Serum total protein decreased [10] | Number of patients with drug-related Alkaline phosphatase increased [11] | Number of patients with drug-related Anorexia [11] | Number of patients with drug-related Diarrhea [11] | No. maximum grade (patients, drug-related adverse events) [12] | Number of patients with drug-related Pericardial effusion [12]
2 patients: Patients experiencing DLTs (400 mg/m^2 b.i.d. dose level, three plus three patients, grade 3 dyspnea, hypoxemia, pleural effusion and anorexia, and unacceptable grade 2 anorexia)
8 (33.3) no. (%): Vomiting, Total no. (%) (all dose levels, n = 24)
